Measurements collected from several papers.
Protocols differ between the studies behind these lines.
PLG trypsin-like site: Plasminogen, trypsin-like site (PLG, Homo sapiens, UniProt P00747)
gag-pol reverse transcriptase: Gag-Pol polyprotein, reverse transcriptase (gag-pol, Human immunodeficiency virus 1, UniProt P03366)
OPRD1: Delta-type opioid receptor (OPRD1, Homo sapiens, UniProt P41143)
CA2: Carbonic anhydrase 2 (CA2, Homo sapiens, UniProt P00918)

SMILES | target | effect on | action | method | pH | endpoint | result
CC(C)(C)[C@H](NC(=O)[C@H](CCCNC(=N)N)NC(=O)Cc1ccc(CN)cc1)C(=O)N[C@@H](CCONC(=N)N)C(=O)NCc1ccc(C(=N)N)cc1 | PLG trypsin-like site | enzyme activity | inhibitor |  | pH 8 | Ki | 3.3 µM
O=C(CCCOc1cccc(Br)c1)N[C@H]1C[C@@H]2C[C@@H]2C1=O (relative stereo) | Transcriptional activator protein LasR (lasR, Pseudomonas aeruginosa, UniProt P25084, R61A) | reporter gene | agonist |  |  | EC50 | 0.13 µM
CC(=O)Nc1ccc(O)cc1 | NAD(P)H dehydrogenase [quinone] 1 (NQO1, Homo sapiens, UniProt P15559) | enzyme activity | inhibitor | absorbance |  | Ki | > 1000 µM
CC(C)(C)[C@H](NC(=O)[C@H](CCCNC(=N)N)NC(=O)Cc1ccc(CNC(=N)N)cc1)C(=O)N[C@@H](CCCNC(=N)N)C(=O)NCc1ccc(C(=N)N)cc1 | PLG trypsin-like site | enzyme activity | inhibitor |  | pH 8 | Ki | 3.5 µM
Cc1cc(/C=C/C#N)cc(C)c1Nc1ccnc(Nc2ccc(C#N)cc2)n1 | gag-pol reverse transcriptase | binding |  | SPR |  | Kd | 2.53 µM
Cn1cc(-c2cccc(N3CCc4c(sc5c4CC(C)(C)C5)C3=O)c2CO)cc(Nc2ccncn2)c1=O | Receptor tyrosine-protein kinase erbB-2 (ERBB2, Homo sapiens, UniProt P04626) | enzyme activity | inhibitor | FRET |  | Ki | 1.75 µM
CCC[C@H](CNC)NC[C@@H](CCC)NCC1CCCCCC1 | OPRD1 | cell-free assay |  |  |  | IC50 | > 10 µM
C[C@H](N)Cn1ncc2ccc3c(c21)CCCO3 | Alpha-2A adrenergic receptor (ADRA2A, Homo sapiens, UniProt P08913) | ligand displacement |  | radioligand |  | Ki | 6.26 µM
CCC(C)[C@@H](CNC)N1CCN(CCC2CC3CCC2C3)[C@H](C(C)C)C1 (some centres unmarked) | OPRD1 | cell-free assay |  |  |  | IC50 | > 10 µM
Cc1cn([C@@H]2CC[C@H](OC(C(=O)O)C(=O)O)C2)c(=O)[nH]c1=O | gag-pol reverse transcriptase | enzyme activity | inhibitor | radiometric |  | IC50 | 20 µM
CS(=O)(=O)c1cccc(OCCCC(=O)N[C@H]2C[C@@H]3C[C@@H]3C2=O)c1 (relative stereo) | Transcriptional activator protein LasR (lasR, Pseudomonas aeruginosa, UniProt P25084, Y93F) | reporter gene | agonist |  |  | EC50 | 0.5 µM
On1ccc2ccccc2c1=S | CA2 | enzyme activity | inhibitor | absorbance | pH 8 | Ki | 15 µM
CCCC[C@H](CNCc1ccccc1)N1CCN(CC2CCCCCC2)[C@H](Cc2ccc(O)cc2)C1 | OPRD1 | cell-free assay |  |  |  | IC50 | > 10 µM
CC(C)(C)[C@H](NC(=O)[C@H](CCCNC(=N)N)NC(=O)Cc1ccc(CNC(=N)N)cc1)C(=O)N[C@@H](CCONC(=N)N)C(=O)NCc1ccc(C(=N)N)cc1 | PLG trypsin-like site | enzyme activity | inhibitor |  | pH 8 | Ki | 3.1 µM
CNC[C@H](Cc1ccc(O)cc1)NC[C@H](Cc1ccc(O)cc1)NCC1CCC(C)CC1 (some centres unmarked) | OPRD1 | cell-free assay |  |  |  | IC50 | > 10 µM
O=c1c(O)c(-c2ccc(O[C@@H]3O[C@H](CO)[C@@H](O)[C@H](O)[C@H]3O)c(O)c2)oc2cc(O)cc(O)c12 | CA2 | enzyme activity | inhibitor | absorbance |  | Ki | 0.0222 µM
O=C(NCc1ccncc1)Nc1ccc(S(=O)(=O)N2CC3CCC(C2)O3)cc1 | Nicotinamide phosphoribosyltransferase (NAMPT, Homo sapiens, UniProt P43490) | ligand displacement |  | FP |  | Kd | 2 to 6 µM
